What was measured:
Format in all cases: cell-based
[1] = molecular target: T1, Aryl hydrocarbon receptor (Homo sapiens, UniProt P35869); test: Agonist activity at AhR (unknown origin) expressed in mouse H1L1.1c2 cells at 1 to 100 uM after 8 to 10 hrs by luciferase reporter gene assay
T1 sequence (P35869 whole entry): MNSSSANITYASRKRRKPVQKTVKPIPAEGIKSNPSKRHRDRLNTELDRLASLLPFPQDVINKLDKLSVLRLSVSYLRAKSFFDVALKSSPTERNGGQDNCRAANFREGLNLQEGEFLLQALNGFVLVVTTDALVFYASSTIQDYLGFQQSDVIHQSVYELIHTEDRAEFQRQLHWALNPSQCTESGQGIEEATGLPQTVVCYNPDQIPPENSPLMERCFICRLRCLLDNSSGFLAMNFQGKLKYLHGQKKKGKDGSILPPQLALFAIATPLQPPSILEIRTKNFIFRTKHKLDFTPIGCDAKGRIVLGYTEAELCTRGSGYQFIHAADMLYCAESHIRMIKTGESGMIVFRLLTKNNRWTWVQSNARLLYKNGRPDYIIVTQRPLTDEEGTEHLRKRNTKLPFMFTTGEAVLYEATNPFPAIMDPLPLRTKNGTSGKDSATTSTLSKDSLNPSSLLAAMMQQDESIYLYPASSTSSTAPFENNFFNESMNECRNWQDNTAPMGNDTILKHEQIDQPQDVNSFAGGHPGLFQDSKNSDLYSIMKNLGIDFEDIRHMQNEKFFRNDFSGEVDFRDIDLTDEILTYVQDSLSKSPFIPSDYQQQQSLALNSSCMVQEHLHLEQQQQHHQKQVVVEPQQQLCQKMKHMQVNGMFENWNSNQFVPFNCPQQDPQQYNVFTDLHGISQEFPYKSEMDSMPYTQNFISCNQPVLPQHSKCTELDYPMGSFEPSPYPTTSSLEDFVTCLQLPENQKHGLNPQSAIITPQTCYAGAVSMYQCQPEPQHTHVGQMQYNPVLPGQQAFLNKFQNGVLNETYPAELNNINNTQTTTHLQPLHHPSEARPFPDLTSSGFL
Procedure, shortened: (§1)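 AhR luciferase reporter cells were grown and treated with compounds at three concentrations (1, 10 and 100 μM). The reference ligand FICZ was run at 1 μM. The read-out was luciferase activity. Data are given as mean ± SD, with significance at P < 0.05, < 0.01 and < 0.001.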

[2] = molecular target: T1, Aryl hydrocarbon receptor; test: Antagonist activity at AhR (unknown origin) expressed in mouse H1L1.1c2 cells assessed as inhibition of FICZ-induced AhR activation at 1 to 100 uM after 8 to 10 hrs by luciferase reporter gene assay
[3] = molecular target: T1, Aryl hydrocarbon receptor; test: Agonist activity at AhR (unknown origin) expressed in mouse H1L1.1c2 cells at 100 uM after 8 to 10 hrs by luciferase reporter gene assay
[4] = molecular target: T1, Aryl hydrocarbon receptor; test: Agonist activity at AhR (unknown origin) expressed in mouse H1L1.1c2 cells after 8 to 10 hrs by luciferase reporter gene assay; procedure, shortened: as §1

| Activity [1] | inhibition (INH) [2] | Activity [3] | Activity [4] | Structure (SMILES) |
| --- | --- | --- | --- | --- |
| Not Active | Not Active | – | – | O=c1ccc2ccc(O)cc2o1 [UMBELLIFERONE] |
| – | Not Active | Active | – | CCC#CCOc1ccc2ccc(=O)oc2c1 [7-(2-PENTYNYLOXY)COUMARIN] |
| Not Active | Not Active | – | – | COc1cc(/C=C/C(=O)O)ccc1OC/C=C(\C)CCC=C(C)C |
| – | Not Active | – | Dose-dependent effect | CC(C)=CCOc1ccc2ccc(=O)oc2c1 [7-PRENYLOXYCOUMARIN] |
| Not Active | Not Active | – | – | COc1ccc2ccc(=O)oc2c1 [HERNIARIN] |
| Not Active | Not Active | – | – | CCOc1ccc2ccc(=O)oc2c1 [ETHOXYCOUMARIN] |
| – | Not Active | Active | – | CC(C)(C)COc1ccc2ccc(=O)oc2c1 |
| – | Not Active | – | Dose-dependent effect | COc1cc(/C=C/C(=O)O)ccc1OCC=C(C)C [BOROPINIC ACID] |
| – | Not Active | Active | – | C/C=C/COc1ccc2ccc(=O)oc2c1 [(E)-7-(2-BUTENYLOXY)COUMARIN] |
| Not Active | Not Active | – | – | CC(C)=CCC/C(C)=C/COc1ccc2ccc(=O)oc2c1 |
| Not Active | Active | – | – | CCCOc1ccc2ccc(=O)oc2c1 [7-PROPOXYCOUMARIN] |
| Not Active | Not Active | – | – | CC(C)CCOc1ccc2ccc(=O)oc2c1 |
| Not Active | Not Active | – | – | C=CCOc1ccc2ccc(=O)oc2c1 [7-ALLYLOXYCOUMARIN] |

From ChEMBL document CHEMBL4190192, “Interaction of 7-Alkoxycoumarins with the Aryl Hydrocarbon Receptor” (J Nat Prod, 2017)
